Source: ChEMBL document CHEMBL1127799, “Derivatives of a novel cyclopeptolide. 1. Synthesis, antifungal activity, and structure-activity relationships” (1994)
Values after ≈ are worked out from the molar mass of the structure shown.

What was measured:
Type in all cases: functional
Candida albicans [1] = test: Tested for minimum inhibitory concentration against Candida albicans 124 (Candida albicans) at pH of 4.5.
Procedure, shortened: (§1)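 Broth microdilution in malt extract broth, initial pH 4.5 or 6.5, with 1×10^3 CFU per 0.2 mL well of thawed stored cultures. Compound stocks were made in 5% DMSO/0.2% Tween 80 and diluted to final 0.05–100 μg/mL. Plates were incubated 48 h at 30 °C and read macroscopically. MIC was the lowest concentration with no detectable growth. Vehicle-only wells served as controls.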

Candida albicans [2] = test: Tested for minimum inhibitory concentration against Candida albicans 124 (Candida albicans) at pH of 6.5.; procedure, shortened: as §1
[3] = test system: Meyerozyma guilliermondii; test: Tested for minimum inhibitory concentration against Candida guilliermondii 80 (C.g) at pH of 6.5.; procedure, shortened: as §1
[4] = test system: Meyerozyma guilliermondii; test: Tested for minimum inhibitory concentration against Candida guilliermondii 80 (C.g) at pH of 4.5.; procedure, shortened: as §1
Pichia kudriavzevii [5] = test: Tested for minimum inhibitory concentration against Candida krusei 132 (C.k) at pH of 4.5.; procedure, shortened: as §1
Pichia kudriavzevii [6] = test: Tested for minimum inhibitory concentration against Candida krusei 132 (C.k) at pH of 6.5.; procedure, shortened: as §1
Candida tropicalis [7] = test: Tested for minimum inhibitory concentration against Candida tropicalis 43 (C.t) at pH of 4.5.; procedure, shortened: as §1
Candida tropicalis [8] = test: Tested for minimum inhibitory concentration against Candida tropicalis 43 (C.t) at pH of 6.5.; procedure, shortened: as §1

Row | SMILES | MIC (Candida albicans [1]) | MIC (Candida albicans [2]) | MIC [3] | MIC [4] | MIC (Pichia kudriavzevii [5]) | MIC (Pichia kudriavzevii [6]) | MIC (Candida tropicalis [7]) | MIC (Candida tropicalis [8])
1 | CC[C@@H](C)[C@H]1C(=O)NCC(=O)N(C)[C@@H](C(C)C)C(=O)N[C@@H](Cc2ccc(O)cc2)C(=O)O[C@H](C)C(=O)N2CCCC[C@H]2C(=O)N(C)[C@@H](C(C)C)C(=O)N[C@@H](C(C)C)C(=O)N(C)[C@@H](CC(=O)O)C(=O)N(C)[C@@H]([C@@H](C)CC)C(=O)N1C | > 100 µg/mL | 50 µg/mL (≈ 44.9 µM) | 100 µg/mL (≈ 89.9 µM) | > 100 µg/mL | > 100 µg/mL | 100 µg/mL (≈ 89.9 µM) | > 100 µg/mL | 100 µg/mL (≈ 89.9 µM)
2 | CC[C@@H](C)[C@H]1C(=O)NCC(=O)N(C)[C@@H](C(C)C)C(=O)N[C@@H](Cc2ccc(OC)cc2)C(=O)O[C@H](C)C(=O)N2CCCC[C@H]2C(=O)N(C)[C@@H](C(C)C)C(=O)N[C@@H](C(C)C)C(=O)N(C)[C@@H](CC(=O)OC(C)(C)C)C(=O)N(C)[C@@H]([C@@H](C)CC)C(=O)N1C | > 100 µg/mL | > 100 µg/mL | > 100 µg/mL | > 100 µg/mL | > 100 µg/mL | > 100 µg/mL | > 100 µg/mL | > 100 µg/mL
3 | CC[C@H](C)[C@H]1C(=O)NCC(=O)N(C)[C@@H](C(C)C)C(=O)N[C@@H](Cc2ccc(OC)cc2)C(=O)N[C@@H](C)C(=O)N[C@@H](C)C(=O)N2CCCC[C@H]2C(=O)N(C)[C@@H](C(C)C)C(=O)N[C@@H](C(C)C)C(=O)N(C)[C@@H](CC(=O)O)C(=O)N(C)[C@@H]([C@@H](C)CC)C(=O)N1C | > 100 µg/mL | > 100 µg/mL | > 100 µg/mL | > 100 µg/mL | > 100 µg/mL | > 100 µg/mL | > 100 µg/mL | > 100 µg/mL
4 | CC[C@@H](C)[C@H]1C(=O)NCC(=O)N(C)[C@@H](C(C)C)C(=O)N[C@@H](Cc2ccc(OC)cc2)C(=O)O[C@H](C)C(=O)N2CCCC[C@H]2C(=O)N(C)[C@@H](C(C)C)C(=O)N[C@@H](C(C)C)C(=O)N(C)[C@@H](CCN=[N+]=[N-])C(=O)N(C)[C@@H]([C@@H](C)CC)C(=O)N1C | > 100 µg/mL | > 100 µg/mL | > 100 µg/mL | > 100 µg/mL | > 100 µg/mL | > 100 µg/mL | > 100 µg/mL | > 100 µg/mL
5 | CC[C@@H](C)[C@H]1C(=O)NCC(=O)N(C)[C@@H](C(C)C)C(=O)N[C@@H](Cc2ccc(OCc3ccc(Br)cc3)cc2)C(=O)O[C@H](C)C(=O)N2CCCC[C@H]2C(=O)N(C)[C@@H](C(C)C)C(=O)N[C@@H](C(C)C)C(=O)N(C)[C@@H](CC(=O)O)C(=O)N(C)[C@@H]([C@@H](C)CC)C(=O)N1C | > 100 µg/mL | > 100 µg/mL | > 100 µg/mL | > 100 µg/mL | > 100 µg/mL | > 100 µg/mL | > 100 µg/mL | > 100 µg/mL
6 | CC[C@@H](C)[C@H]1C(=O)NCC(=O)N(C)[C@@H](C(C)C)C(=O)N[C@@H](Cc2ccc(OC)cc2)C(=O)O[C@H](C)C(=O)N2CCCC[C@H]2C(=O)N(C)[C@@H](C(C)C)C(=O)N[C@@H](C(C)C)C(=O)N(C)[C@@H](CCOC(=O)c2ccccc2C(=O)O)C(=O)N(C)[C@@H]([C@@H](C)CC)C(=O)N1C | > 100 µg/mL | > 100 µg/mL | > 100 µg/mL | > 100 µg/mL | > 100 µg/mL | > 100 µg/mL | > 100 µg/mL | > 100 µg/mL

Next, values leading:

Row | MIC (Candida albicans [1]) | MIC (Candida albicans [2]) | MIC [3] | MIC [4] | MIC (Pichia kudriavzevii [5]) | MIC (Pichia kudriavzevii [6]) | MIC (Candida tropicalis [7]) | MIC (Candida tropicalis [8]) | SMILES
7 | 100 µg/mL (≈ 80.8 µM) | > 100 µg/mL | > 100 µg/mL | > 100 µg/mL | > 100 µg/mL | > 100 µg/mL | > 100 µg/mL | > 100 µg/mL | CC[C@@H](C)[C@H]1C(=O)NCC(=O)N(C)[C@@H](C(C)C)C(=O)N[C@@H](Cc2ccc(OCc3ccc(Cl)cc3)cc2)C(=O)O[C@H](C)C(=O)N2CCCC[C@H]2C(=O)N(C)[C@@H](C(C)C)C(=O)N[C@@H](C(C)C)C(=O)N(C)[C@@H](CC(=O)O)C(=O)N(C)[C@@H]([C@@H](C)CC)C(=O)N1C
8 | 3.13 µg/mL (≈ 2.78 µM) | 6.25 µg/mL (≈ 5.55 µM) | 25 µg/mL (≈ 22.2 µM) | 6.25 µg/mL (≈ 5.55 µM) | 25 µg/mL (≈ 22.2 µM) | 50 µg/mL (≈ 44.4 µM) | 6.25 µg/mL (≈ 5.55 µM) | 25 µg/mL (≈ 22.2 µM) | CC[C@@H](C)[C@H]1C(=O)NCC(=O)N(C)[C@@H](C(C)C)C(=O)N[C@@H](Cc2ccc(OC)cc2)C(=O)N[C@@H](C)C(=O)N2CCCC[C@H]2C(=O)N(C)[C@@H](C(C)C)C(=O)N[C@@H](C(C)C)C(=O)N(C)[C@@H](CC(=O)O)C(=O)N(C)[C@@H]([C@@H](C)CC)C(=O)N1C
9 | 12.5 µg/mL (≈ 10.7 µM) | 100 µg/mL (≈ 85.4 µM) | > 100 µg/mL | 25 µg/mL (≈ 21.4 µM) | > 100 µg/mL | > 100 µg/mL | 25 µg/mL (≈ 21.4 µM) | > 100 µg/mL | CC[C@@H](C)[C@H]1C(=O)NCC(=O)N(C)[C@@H](C(C)C)C(=O)N[C@@H](Cc2ccc(OCC(=O)O)cc2)C(=O)O[C@H](C)C(=O)N2CCCC[C@H]2C(=O)N(C)[C@@H](C(C)C)C(=O)N[C@@H](C(C)C)C(=O)N(C)[C@@H](CC(=O)O)C(=O)N(C)[C@@H]([C@@H](C)CC)C(=O)N1C
10 | > 100 µg/mL | > 100 µg/mL | > 100 µg/mL | > 100 µg/mL | > 100 µg/mL | > 100 µg/mL | > 100 µg/mL | > 100 µg/mL | CC[C@@H](C)[C@H]1C(=O)NCC(=O)N(C)[C@@H](C(C)C)C(=O)N[C@@H](Cc2ccc(OC)cc2)C(=O)O[C@H](C)C(=O)N2CCCC[C@H]2C(=O)N(C)[C@@H](C(C)C)C(=O)N[C@@H](C(C)C)C(=O)N(C)[C@@H](CC(=O)N(CC)CC)C(=O)N(C)[C@@H]([C@@H](C)CC)C(=O)N1C
11 | 3.13 µg/mL (≈ 2.78 µM) | 12.5 µg/mL (≈ 11.1 µM) | 100 µg/mL (≈ 88.8 µM) | 12.5 µg/mL (≈ 11.1 µM) | 25 µg/mL (≈ 22.2 µM) | 50 µg/mL (≈ 44.4 µM) | 6.25 µg/mL (≈ 5.55 µM) | 25 µg/mL (≈ 22.2 µM) | CC[C@@H](C)[C@H]1C(=O)NCC(=O)N(C)[C@@H](C(C)C)C(=O)N[C@@H](Cc2ccc(OC)cc2)C(=O)O[C@@H](C)C(=O)N2CCCC[C@H]2C(=O)N(C)[C@@H](C(C)C)C(=O)N[C@@H](C(C)C)C(=O)N(C)[C@@H](CC(=O)O)C(=O)N(C)[C@@H]([C@@H](C)CC)C(=O)N1C
12 | 50 µg/mL (≈ 41.6 µM) | > 100 µg/mL | > 100 µg/mL | > 100 µg/mL | > 100 µg/mL | > 100 µg/mL | > 100 µg/mL | > 100 µg/mL | CC[C@@H](C)[C@H]1C(=O)NCC(=O)N(C)[C@@H](C(C)C)C(=O)N[C@@H](Cc2ccc(OCc3ccccc3)cc2)C(=O)O[C@H](C)C(=O)N2CCCC[C@H]2C(=O)N(C)[C@@H](C(C)C)C(=O)N[C@@H](C(C)C)C(=O)N(C)[C@@H](CC(=O)O)C(=O)N(C)[C@@H]([C@@H](C)CC)C(=O)N1C
13 | 3.13 µg/mL (≈ 2.72 µM) | 6.25 µg/mL (≈ 5.42 µM) | 100 µg/mL (≈ 86.8 µM) | 100 µg/mL (≈ 86.8 µM) | 100 µg/mL (≈ 86.8 µM) | > 100 µg/mL | 100 µg/mL (≈ 86.8 µM) | 100 µg/mL (≈ 86.8 µM) | C=CCOc1ccc(C[C@@H]2NC(=O)[C@H](C(C)C)N(C)C(=O)CNC(=O)[C@H]([C@H](C)CC)N(C)C(=O)[C@H]([C@@H](C)CC)N(C)C(=O)[C@H](CC(=O)O)N(C)C(=O)[C@H](C(C)C)NC(=O)[C@H](C(C)C)N(C)C(=O)[C@@H]3CCCCN3C(=O)[C@@H](C)OC2=O)cc1
14 | 12.5 µg/mL (≈ 10.4 µM) | > 100 µg/mL | > 100 µg/mL | 50 µg/mL (≈ 41.8 µM) | > 100 µg/mL | > 100 µg/mL | 100 µg/mL (≈ 83.6 µM) | > 100 µg/mL | CC[C@H](C)[C@H]1C(=O)NCC(=O)N(C)[C@@H](C(C)C)C(=O)N[C@@H](Cc2ccc(OC)cc2)C(=O)N[C@@H](C)C(=O)N[C@H](C)C(=O)N2CCCC[C@H]2C(=O)N(C)[C@@H](C(C)C)C(=O)N[C@@H](C(C)C)C(=O)N(C)[C@@H](CC(=O)O)C(=O)N(C)[C@@H]([C@@H](C)CC)C(=O)N1C
